This is an account of results in ChEMBL document CHEMBL3352295, “Neuroprotective Xanthones from the Root Bark of Cudrania tricuspidata” (J Nat Prod, 2014).

The test system of the first assay is SH-SY5Y. The assay is described as follows: Ratio of curcumin EC50 to compound EC50 for neuroprotective activity against 6-hydroxydopamine-induced human SH-SY5Y cell death after 24 hrs by MTT assay. The assay is classed as functional. A digest of the protocol:
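SH-SY5Y cells seeded at 2 × 10^4 cells/well and grown 24 h. Cells then received 100 μM 6-OHDA together with test samples at ≥4 concentrations for a further 24 h. Viability was read by MTT (0.5 mg/mL in PBS, 37 °C, 4 h), with formazan dissolved in DMSO and read at 540 nm. EC50 (half-maximal protection) was taken from semilog plots, triplicate, mean ± SD. Curcumin was the reference.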
For `C=CC(C)(C)c1c(O)cc(O)c2c(=O)c3c(cc(O)c4oc(C(=C)C)cc43)oc12`, the “Ratio EC50” value amounted to 7.

For `C=CC(C)(C)c1c(O)cc(O)c2c(=O)c3ccc(O)c(OC)c3oc12`, the “Ratio EC50” value was found to be 7.

Tested on in the next assay: not listed separately
The assay is described as follows: Neuroprotective activity against 6-hydroxydopamine-induced human SH-SY5Y cell death after 24 hrs by MTT assay. Format: functional, cell-based. A digest of the protocol:
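SH-SY5Y cells seeded at 2 × 10^4 cells/well, grown 24 h, then exposed to 100 μM 6-OHDA together with test compounds (at least four concentrations) for 24 h. Viability by MTT (0.5 mg/mL in PBS, 37 °C, 4 h), formazan dissolved in DMSO, absorbance 540 nm. EC50 = half-maximal protection, from semilog concentration–effect plot; triplicate, mean ± SD; curcumin positive control.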
(Tetrazolium dyes change colour on reduction, which living cells bring about.)
What is called EC50 is the midpoint of the concentration-response curve. A high value points to weaker potency. Take `C=CC(C)(C)c1c(O)cc(O)c2c(=O)c3c(CC(=O)C(=C)C)c(OC)c(O)cc3oc12`: the 50% effective concentration (EC50) was found to be 7.2 µM. In the case of `C=CC(C)(C)c1c(O)cc(O)c2c(=O)c3c(CC(O)C(=C)C)c(O)c(O)cc3oc12` (stereo not given), the EC50 was determined as 16.6 µM. Against the preceding molecule, the EC50 is about 2.3-fold higher. `CC(C)=CCc1c(O)c(O)cc2c(=O)c3c4c(c(O)cc3oc12)C(C)(C)C(C)O4` (stereo not given) registered an EC50 of 2.4 µM. `CC1Oc2cc3oc4c5c(c(O)cc4c(=O)c3c(O)c2C1(C)C)OC(C)(C)C(O)C5` (stereo not given) displayed a concentration giving a half-maximal response (EC50) of 2.2 µM. `C=CC(C)(C)c1c(O)cc(O)c2c(=O)c3c(cc(O)c4oc(C(=C)C)cc43)oc12` displayed an EC50 of 0.8 µM. Compared with the last molecule, the EC50 is about 2.8-fold lower. With `C=CC(C)(C)c1c(OC)cc(O)c2c(=O)c3c(CC(O)C(=C)C)c(O)c(O)cc3oc12` (stereo not given), the midpoint of the response, the EC50, lay at 2.3 µM.

Molecule `CC1(C)C=Cc2c(cc(O)c3c(=O)c4c5c(ccc4oc23)OC(C)(C)C=C5)O1` came in with a concentration for a half-maximal effect (EC50) of 4.5 µM. Regarding `CC1(C)C=Cc2c(cc(O)c3c(=O)c4cccc(O)c4oc23)O1`, the response was half-maximal at 5.1 µM (EC50). Regarding `C=CC(C)(C)c1c(O)cc(O)c2c(=O)c3ccc(O)c(OC)c3oc12`, the EC50 turned out to be 0.7 µM. `CC(C)=CCc1c2c(c(O)c3c(=O)c4ccc(O)c(O)c4oc13)C(C)(C)C(C)O2` (stereo not given) returned an EC50 of 3 µM. Compared with the last molecule, the EC50 is about 4.3-fold higher. In the case of `C=CC(C)(C)c1c(O)cc2oc3c(CC=C(C)C)c(O)c(O)cc3c(=O)c2c1O` [CUDRAXANTHONE L], the EC50 was 8.2 µM. Still for that read-out and setting: then `COc1cc(/C=C/C(=O)CC(=O)/C=C/c2ccc(O)c(OC)c2)ccc1O` [CURCUMIN], with 6 µM; and `CC1(C)C=Cc2c(cc(O)c3c(=O)c4cc(O)ccc4oc23)O1` [NIGROLINEAXANTHONE F], with 15.5 µM.
